One molecule from ChEMBL document CHEMBL4265954, “Discovery of potent liver-selective stearoyl-CoA desaturase-1 (SCD1) inhibitors, thiazole-4-acetic acid derivatives, for the treatment of diabetes, hepatic steatosis, and obesity” (Eur J Med Chem, 2018) can be followed below.

Where only a bound is given, the exact number is not on record here.

What is called IC50 is the concentration that inhibits the measured activity by half. The term clearance denotes a measure of how efficiently the substance is removed, as volume per time. A word on the Tmax: it is the time at which the peak concentration occurs. For orientation: bioavailability means the share of a dose that reaches the circulation, judged against a reference dose that is usually intravenous. As a reminder, the Cmax is the maximum level reached in the sampled fluid or tissue.

One data set has as its target T1, Cytochrome P450 2A6 (Homo sapiens, UniProt P11509).
T1 sequence (P11509 whole entry): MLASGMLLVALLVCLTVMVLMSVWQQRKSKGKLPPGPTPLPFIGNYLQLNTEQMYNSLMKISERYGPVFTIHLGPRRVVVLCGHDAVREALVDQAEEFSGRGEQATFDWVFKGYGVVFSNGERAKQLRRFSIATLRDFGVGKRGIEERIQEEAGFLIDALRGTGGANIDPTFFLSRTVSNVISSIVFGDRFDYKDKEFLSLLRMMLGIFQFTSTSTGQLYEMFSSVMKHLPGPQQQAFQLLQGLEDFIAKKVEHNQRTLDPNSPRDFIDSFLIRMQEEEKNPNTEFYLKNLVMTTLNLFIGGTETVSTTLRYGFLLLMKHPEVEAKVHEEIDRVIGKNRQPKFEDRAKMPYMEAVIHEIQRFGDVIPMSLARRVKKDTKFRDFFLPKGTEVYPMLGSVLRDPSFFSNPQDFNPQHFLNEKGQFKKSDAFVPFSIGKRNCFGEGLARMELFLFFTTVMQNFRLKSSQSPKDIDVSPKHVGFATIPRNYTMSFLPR
The data set is described as follows: Inhibition of CYP2A6 (unknown origin). In kind it is ADME.

In data set [1] the test system is Mus musculus. The experiment in a line: Ex vivo inhibition of SCD1 in C57BL/6J mouse liver assessed as residual activity at 10 mg/kg, po treated for 24 hrs followed by incubation with [14C]stearoyl-CoA substrate for 10 mins by TLC assay relative to control. It is filed as functional. The method in brief:
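Male 6-week-old C57BL/6J mice dosed orally as a suspension in 0.5% methylcellulose. Liver or eyelid was taken 6 or 24 h later and homogenized in 100 mM Tris-HCl pH 7.4 with 0.25 M sucrose. S9 was obtained at 10,000 × g, 4 °C. S9 was incubated with [14C]stearoyl-CoA, NADH, MgCl2 and cytochrome b5 at room temperature, 10 min for liver and 30 min for eyelid. Lipids were saponified and run on AgNO3 TLC to quantify stearate and oleate. Result is % of vehicle control.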

The nature of data set [2]: Drug uptake in high sucrose diet Sprague-Dawley rat eyelid at 10 mg/kg, po treated after 6 hrs. It is filed as ADME, organism-based. To be noted: read-out: Drug uptake. The method in brief: (§1)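 Sprague-Dawley rats on a high sucrose diet, given a single oral 10 mg/kg dose. Plasma, liver and eyelid drug concentrations were measured 6 h later, n=3. Liver/eyelid ratio was taken from the tissue concentrations.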

Data set [3] in a line: Total clearance in Sprague-Dawley rat at 1 mg/kg, iv. To be noted: in vivo. In kind it is ADME, organism-based. A digest of the protocol: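 Single intravenous dose of 1 mg/kg, with a parallel oral arm at 10 mg/kg, given to two male animals per species: C57BL/6J mice and Sprague Dawley rats. Total body clearance was derived from the plasma concentration–time profile of the compound.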

In the next data set the target is Cytochrome P450 2C9 (Homo sapiens, UniProt P11712). The experiment in a line: Inhibition of CYP2C9 (unknown origin). In kind it is ADME.
Cytochrome P450 2C9, sequence (P11712 whole entry): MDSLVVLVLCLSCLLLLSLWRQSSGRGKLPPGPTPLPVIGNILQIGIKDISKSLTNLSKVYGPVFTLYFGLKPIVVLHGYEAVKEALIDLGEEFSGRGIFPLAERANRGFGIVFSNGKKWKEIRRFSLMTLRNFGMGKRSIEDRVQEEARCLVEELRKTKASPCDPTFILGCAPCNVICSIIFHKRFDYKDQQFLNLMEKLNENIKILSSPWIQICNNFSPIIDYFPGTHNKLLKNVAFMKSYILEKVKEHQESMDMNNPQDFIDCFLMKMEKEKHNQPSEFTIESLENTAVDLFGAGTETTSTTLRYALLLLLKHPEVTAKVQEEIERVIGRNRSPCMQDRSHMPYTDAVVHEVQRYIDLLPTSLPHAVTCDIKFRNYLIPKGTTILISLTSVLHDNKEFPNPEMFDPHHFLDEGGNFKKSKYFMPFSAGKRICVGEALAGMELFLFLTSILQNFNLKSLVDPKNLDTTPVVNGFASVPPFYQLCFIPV
A further data set has as its target Cytochrome P450 2D6 (Homo sapiens, UniProt P10635). The experiment in a line: Inhibition of CYP2D6 (unknown origin). It is filed as ADME.
Data set [4] is described as follows: Metabolic stability in rat liver S9 fraction after 1 hr. In kind it is ADME, subcellular. To be noted: read-out: Stability.
In data set [5] the test system is Mus musculus. The experiment in a line: Antiobesity activity in high fat diet fed C57BL/6J mouse assessed as reduction in diet-induced body weight gain administered orally as diet mixture for 43 days. It is filed as functional, organism-based. The method in brief:
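C57BL/6J mice, individually housed, fed HFD for one month, then given HFD admixed with drug (0.0040% for 3 mg/kg/day, 0.0133% for 10 mg/kg/day) for 43 days, from 10 to 16 weeks of age. Chow-fed normal group as control. Body weight measured every 3–4 days. Mean ± SD, n=5–8. Dunnett's test versus HFD control.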

For another data set, the target named is T2, Acyl-CoA desaturase 1 (Mus musculus, UniProt P13516).
T2 sequence (P13516 whole entry): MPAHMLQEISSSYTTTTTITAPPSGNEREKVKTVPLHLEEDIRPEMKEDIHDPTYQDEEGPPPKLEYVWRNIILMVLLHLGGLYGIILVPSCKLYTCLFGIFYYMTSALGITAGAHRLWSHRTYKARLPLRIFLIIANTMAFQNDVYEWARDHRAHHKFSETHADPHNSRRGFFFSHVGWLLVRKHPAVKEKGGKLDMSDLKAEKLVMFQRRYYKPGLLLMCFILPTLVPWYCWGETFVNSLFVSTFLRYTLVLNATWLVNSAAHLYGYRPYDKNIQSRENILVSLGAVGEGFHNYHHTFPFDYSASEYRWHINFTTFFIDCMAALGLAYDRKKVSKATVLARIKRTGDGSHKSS
The data set is described as follows: Inhibition of mouse liver microsome SCD assessed as reduction in [3H]H2O production using stearoyl [9,10-3H]CoA as substrate in presence of NADH incubated for 30 mins by scintillation counting method. It is filed as microsomes. The method in brief:
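Desaturation of [9,10-3H]stearoyl-CoA measured as released [3H]H2O. Water was separated from charcoal-adsorbed substrate by filtration and counted by scintillation. Remaining activity = (compound − background)/(control − background). DMSO wells served as control and pre-stopped wells as background. IC50 was interpolated from the two points bracketing 50%.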

A short description of data set [6]: Tmax in Sprague-Dawley rat at 10 mg/kg, po. It is filed as ADME, organism-based. To be noted: in vivo. The method in brief:
(§2)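 Two male Sprague-Dawley rats per route, 10 mg/kg po and 1 mg/kg iv. Cmax, tmax, terminal-phase half-life and AUC0-inf were taken from plasma concentration–time curves. Bioavailability was derived from the po and iv data.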

Data set [7] has as its system Rattus norvegicus. The data set is described as follows: Toxicity in Sprague-Dawley rat assessed as loss of fur at 1000 mg/kg, po once daily for 2 weeks measured from day 9 of administeration. It is filed as organism-based. To be noted: in vivo, 336 h. The method in brief:
(§3)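 Male Sprague Dawley rats, 6 weeks old (5 per group), were dosed orally once daily for 2 weeks at 100 or 1000 mg/kg as a suspension in 0.5% methylcellulose; controls received vehicle. Readouts: clinical observations, body weight, food consumption, ophthalmoscopy in week 2, and terminal necropsy, hematology, clinical chemistry, organ weights and histopathology. Plasma levels were measured 24 h post-dose on days 1, 5 and 10.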

Data set [8] concerns Rattus norvegicus. The data set is described as follows: Toxicity in Sprague-Dawley rat at 100 mg/kg, po once daily for 2 weeks. To be noted: in vivo, 336 h. In kind it is organism-based. The method in brief:
as §3

Data set [9] is described as follows: Plasma concentration in high sucrose diet Sprague-Dawley rat at 10 mg/kg, po treated after 6 hrs. It is filed as ADME, organism-based. A digest of the protocol:
as §1

The nature of data set [10]: Oral bioavailability in C57BL/6J mouse at 10 mg/kg. In kind it is ADME, organism-based. To be noted: in vivo. The method in brief: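 Two male C57BL/6J mice per route, 10 mg/kg po and 1 mg/kg iv. Plasma concentration–time profiles gave Cmax, tmax, terminal half-life and AUC0-inf. Bioavailability was derived from the po and iv data.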
Data set [11] is described as follows: Cmax in Sprague-Dawley rat at 10 mg/kg, po. Also on record: dose 10 mg/kg, route oral. To be noted: in vivo. It is filed as ADME, organism-based. A digest of the protocol:
as §2

The nature of data set [12]: Metabolic stability in human liver S9 fraction after 1 hr. In kind it is ADME, subcellular. The settings on record: read-out: Stability.

Cytochrome P450 2D6, sequence (P10635 whole entry): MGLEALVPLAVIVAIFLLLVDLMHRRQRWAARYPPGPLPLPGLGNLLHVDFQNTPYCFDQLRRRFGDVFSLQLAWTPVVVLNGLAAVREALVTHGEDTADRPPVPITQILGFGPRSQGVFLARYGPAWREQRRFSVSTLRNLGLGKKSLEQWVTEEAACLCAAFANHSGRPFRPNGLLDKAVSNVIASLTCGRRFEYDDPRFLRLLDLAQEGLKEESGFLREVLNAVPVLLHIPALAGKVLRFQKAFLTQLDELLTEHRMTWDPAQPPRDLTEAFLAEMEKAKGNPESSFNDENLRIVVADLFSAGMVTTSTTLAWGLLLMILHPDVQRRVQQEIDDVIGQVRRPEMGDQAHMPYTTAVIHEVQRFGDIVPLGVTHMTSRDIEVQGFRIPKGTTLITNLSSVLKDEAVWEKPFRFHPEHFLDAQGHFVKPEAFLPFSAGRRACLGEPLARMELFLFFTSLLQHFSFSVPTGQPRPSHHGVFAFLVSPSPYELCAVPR

`CCCCc1ccccc1NCc1ccc(C(=O)Nc2nc(CC(=O)O)cs2)s1`: the 50% inhibitory concentration (IC50) against Cytochrome P450 2A6 was more than 50 µM; on Cytochrome P450 2C9 it was more than 50 µM; against Cytochrome P450 2D6 it was more than 50 µM; at Acyl-CoA desaturase 1, 0.0054 µM. Also, the Activity was 11% in the data set with Mus musculus [1], “Dose-dependent effect” in the data set with Mus musculus [5], “Toxic” with Rattus norvegicus [7] and “Non-Toxic” in the data set with Rattus norvegicus [8]. Moreover, the concentration at 6 h in data set [2] came out at 160 nM; in data set [9] it was 552 nM. The molecule further had a clearance in data set [3] of 3.5 mL/min/kg. Moreover, the remaining at 1 h stood at 87% in data set [4] and 91% in data set [12]. In data set [6], the Tmax stood at 30 min. This molecule also had a bioavailability in [10] of 28%. Also, the highest level in data set [11] (Cmax) was 8000 nM.
